Results taken from ChEMBL document CHEMBL2424574, “Structure-activity relationships and pharmacophore model of a noncompetitive pyrazoline containing class of GluN2C/GluN2D selective antagonists” (J Med Chem, 2013).
Activity calls are given as the source filed them. The rule behind the calls is not given here.

Assays:
Histamine H2 receptor = Histamine H2 receptor (Homo sapiens, UniProt P25021); experiment: Inhibition of histamine H2 receptor (unknown origin)
Procedure, shortened: (§1)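 Radioligand panel screening was run through the NIMH Psychoactive Drug Screening Program with compounds at 5 µM.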

MDCK [1] = experiment: Permeability across apical to basolateral side in dog MDCK cells expressing MDR1 assessed as compound recovery at 5 uM after 120 mins by LC-MS/MS analysis; format: ADME, cell-based, Canis lupus familiaris; settings: 2 h
Procedure, shortened: (§2)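 MDR1-MDCK monolayers grown to confluence on collagen-coated polycarbonate membranes. Assay buffer was HBSS with 10 mM HEPES and 15 mM glucose, pH 7.4, and the receiver side also held 1% BSA. Monolayers were dosed apically (A-to-B) or basolaterally (B-to-A) at 5 μM, 37 °C, 5% CO2. Donor and receiver were sampled at 120 min, in duplicate, by LC-MS/MS (ESI). Papp and percent recovery were calculated from receiver/donor concentrations.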

MDCK [2] = experiment: Apparent permeability across apical to basolateral side in dog MDCK cells expressing MDR1 at 5 uM after 120 mins by LC-MS/MS analysis; format: ADME, cell-based, Canis lupus familiaris; settings: 2 h; procedure, shortened: as §2
Homo sapiens = species: Homo sapiens; experiment: Inhibition of GluN2D receptor A752V mutant (unknown origin)
[3] = target: Ionotropic glutamate receptor NMDA 1/2D (Homo sapiens) (UniProt Q05586+O15399); settings: Oocyte, 1 uM
Mu-type opioid receptor = Mu-type opioid receptor (Homo sapiens, UniProt P35372); experiment: Inhibition of mu-type opioid receptor (unknown origin); procedure, shortened: as §1
Chain of Mu-type opioid receptor (P35372 whole entry): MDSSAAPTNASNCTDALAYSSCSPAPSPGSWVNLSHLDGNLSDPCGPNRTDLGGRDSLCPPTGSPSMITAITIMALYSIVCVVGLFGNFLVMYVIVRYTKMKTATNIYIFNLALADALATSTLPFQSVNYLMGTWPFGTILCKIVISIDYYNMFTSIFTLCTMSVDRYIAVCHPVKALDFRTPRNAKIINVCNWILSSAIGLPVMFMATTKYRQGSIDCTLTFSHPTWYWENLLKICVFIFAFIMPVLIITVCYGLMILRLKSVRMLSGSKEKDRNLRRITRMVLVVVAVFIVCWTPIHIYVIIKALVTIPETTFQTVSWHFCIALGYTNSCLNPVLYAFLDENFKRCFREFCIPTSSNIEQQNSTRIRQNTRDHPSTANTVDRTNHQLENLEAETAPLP

Chain of Histamine H2 receptor (P25021 whole entry): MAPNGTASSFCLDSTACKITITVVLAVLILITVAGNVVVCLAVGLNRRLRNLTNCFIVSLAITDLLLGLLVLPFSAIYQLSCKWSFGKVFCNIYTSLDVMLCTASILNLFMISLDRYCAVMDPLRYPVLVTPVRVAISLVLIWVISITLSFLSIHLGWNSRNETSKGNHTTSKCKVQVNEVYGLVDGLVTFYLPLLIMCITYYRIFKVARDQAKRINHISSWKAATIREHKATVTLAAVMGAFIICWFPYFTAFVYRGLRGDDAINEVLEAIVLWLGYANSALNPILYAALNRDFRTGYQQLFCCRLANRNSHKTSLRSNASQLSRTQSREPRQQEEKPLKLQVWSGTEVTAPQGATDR

SMILES | Ki (Histamine H2 receptor) | Drug recovery (MDCK [1]) | Papp (MDCK [2]) | inhibition (Homo sapiens) | residual activity [3] | Ki (Mu-type opioid receptor)
O=C(O)CCC(=O)N1N=C(c2c(-c3ccc(Cl)cc3)c3ccccc3[nH]c2=O)CC1c1ccc(Cl)cc1 (racemic) | > 10 µM | 73% | 0.47 ×10⁻⁶ cm/s | – | – | –
O=C(O)/C=C/C(=O)N1N=C(c2c(-c3ccc(Br)cc3)c3ccccc3[nH]c2=O)CC1c1ccc(Cl)cc1 (racemic) | – | – | – | inactive | 3.1% | > 10 µM
